Reference: ChEMBL document CHEMBL1141803, “Floratheasaponins A-C, acylated oleanane-type triterpene oligoglycosides with anti-hyperlipidemic activities from flowers of the tea plant (Camellia sinensis)” (2005)

Assays:
Format in all cases: functional
Mus musculus [1] = assay: Antihyperlipidemic activity in olive oil-treated ddY mouse assessed as serum triglyceride level at 50 mg/kg, po after 2 hrs
Procedure, shortened: (§1)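 Male ddY mice (25-30 g) kept at 23 ± 2 °C on standard chow, fasted 24-26 h with free access to water, conscious. Test sample given orally; olive oil (5 mL/kg, p.o.) given 30 min later. Blood drawn from the infraorbital venous plexus 2, 4 and 6 h after olive oil. Serum TG measured enzymatically (triglyceride E test). Means ± SEM, n = 5-12 per group.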

Mus musculus [2] = assay: Antihyperlipidemic activity in olive oil-treated ddY mouse assessed as serum triglyceride level at 100 mg/kg, po after 2 hrs; procedure, shortened: as §1
Mus musculus [3] = assay: Antihyperlipidemic activity in olive oil-treated ddY mouse assessed as serum triglyceride level at 50 mg/kg, po after 4 hrs; procedure, shortened: as §1
Mus musculus [4] = assay: Antihyperlipidemic activity in olive oil-treated ddY mouse assessed as serum triglyceride level at 100 mg/kg, po after 4 hrs; procedure, shortened: as §1
Mus musculus [5] = assay: Antihyperlipidemic activity in olive oil-treated ddY mouse assessed as serum triglyceride level at 50 mg/kg, po after 6 hrs; procedure, shortened: as §1
Mus musculus [6] = assay: Antihyperlipidemic activity in olive oil-treated ddY mouse assessed as serum triglyceride level at 100 mg/kg, po after 6 hrs; procedure, shortened: as §1
Mus musculus [7] = assay: Antihyperlipidemic activity in olive oil-treated ddY mouse assessed as serum triglyceride level at 125 mg/kg, po after 2 hrs; procedure, shortened: as §1
Mus musculus [8] = assay: Antihyperlipidemic activity in olive oil-treated ddY mouse assessed as serum triglyceride level at 250 mg/kg, po after 2 hrs; procedure, shortened: as §1
Mus musculus [9] = assay: Antihyperlipidemic activity in olive oil-treated ddY mouse assessed as serum triglyceride level at 500 mg/kg, po after 2 hrs; procedure, shortened: as §1
Mus musculus [10] = assay: Antihyperlipidemic activity in olive oil-treated ddY mouse assessed as serum triglyceride level at 125 mg/kg, po after 4 hrs; procedure, shortened: as §1
Mus musculus [11] = assay: Antihyperlipidemic activity in olive oil-treated ddY mouse assessed as serum triglyceride level at 250 mg/kg, po after 4 hrs; procedure, shortened: as §1
Mus musculus [12] = assay: Antihyperlipidemic activity in olive oil-treated ddY mouse assessed as serum triglyceride level at 500 mg/kg, po after 4 hrs; procedure, shortened: as §1
Mus musculus [13] = assay: Antihyperlipidemic activity in olive oil-treated ddY mouse assessed as serum triglyceride level at 125 mg/kg, po after 6 hrs; procedure, shortened: as §1
Mus musculus [14] = assay: Antihyperlipidemic activity in olive oil-treated ddY mouse assessed as serum triglyceride level at 250 mg/kg, po after 6 hrs; procedure, shortened: as §1
Mus musculus [15] = assay: Antihyperlipidemic activity in olive oil-treated ddY mouse assessed as serum triglyceride level at 500 mg/kg, po after 6 hrs; procedure, shortened: as §1
Mus musculus [16] = assay: Antihyperlipidemic activity in olive oil-treated ddY mouse assessed as serum triglyceride level at 25 mg/kg, po after 2 hrs; procedure, shortened: as §1
Mus musculus [17] = assay: Antihyperlipidemic activity in olive oil-treated ddY mouse assessed as serum triglyceride level at 25 mg/kg, po after 4 hrs; procedure, shortened: as §1
Mus musculus [18] = assay: Antihyperlipidemic activity in olive oil-treated ddY mouse assessed as serum triglyceride level at 25 mg/kg, po after 6 hrs; procedure, shortened: as §1
Mus musculus [19] = assay: Antihyperlipidemic activity in olive oil-treated ddY mouse assessed as serum triglyceride level at 6.25 mg/kg, po after 2 hrs; procedure, shortened: as §1
Mus musculus [20] = assay: Antihyperlipidemic activity in olive oil-treated ddY mouse assessed as serum triglyceride level at 12.5 mg/kg, po after 2 hrs; procedure, shortened: as §1
Mus musculus [21] = assay: Antihyperlipidemic activity in olive oil-treated ddY mouse assessed as serum triglyceride level at 6.25 mg/kg, po after 4 hrs; procedure, shortened: as §1
Mus musculus [22] = assay: Antihyperlipidemic activity in olive oil-treated ddY mouse assessed as serum triglyceride level at 12.5 mg/kg, po after 4 hrs; procedure, shortened: as §1
Mus musculus [23] = assay: Antihyperlipidemic activity in olive oil-treated ddY mouse assessed as serum triglyceride level at 6.25 mg/kg, po after 6 hrs; procedure, shortened: as §1
Mus musculus [24] = assay: Antihyperlipidemic activity in olive oil-treated ddY mouse assessed as serum triglyceride level at 12.5 mg/kg, po after 6 hrs; procedure, shortened: as §1

SMILES	Activity (Mus musculus [1]) [mg/dL]	Activity (Mus musculus [2]) [mg/dL]	Activity (Mus musculus [3]) [mg/dL]	Activity (Mus musculus [4]) [mg/dL]	Activity (Mus musculus [5]) [mg/dL]	Activity (Mus musculus [6]) [mg/dL]	Activity (Mus musculus [16]) [mg/dL]	Activity (Mus musculus [17]) [mg/dL]	Activity (Mus musculus [18]) [mg/dL]	other results
CC1(C)C[C@H]2C3=CC[C@@H]4[C@@]5(C)CC[C@H](O[C@@H]6O[C@H](C(=O)O)[C@@H](O)[C@H](O[C@@H]7OC[C@H](O)[C@H](O)[C@H]7O[C@@H]7OC[C@@H](O)[C@H](O)[C@H]7O)[C@H]6O[C@@H]6O[C@H](CO)[C@H](O)[C@H](O)[C@H]6O)[C@@](C)(C=O)C5CC[C@@]4(C)[C@]3(C)C[C@@H](O)[C@@]2(CO)[C@@H](O)[C@@H]1O (stereo partly drawn)	468.7	440.8	410.5	363.2	332.3	314.3				
CCOC(=O)C(C)(C)Oc1ccc(Cl)cc1 [CLOFIBRATE]										Activity (Mus musculus [7]): 377.5 mg/dL; Activity (Mus musculus [8]): 441.2 mg/dL; Activity (Mus musculus [9]): 318.2 mg/dL; Activity (Mus musculus [10]): 295 mg/dL; Activity (Mus musculus [11]): 340.5 mg/dL; Activity (Mus musculus [12]): 239.7 mg/dL; Activity (Mus musculus [13]): 333.4 mg/dL; Activity (Mus musculus [14]): 443.3 mg/dL; Activity (Mus musculus [15]): 373.5 mg/dL
C/C=C\C(=O)O[C@H]1[C@H](OC(C)=O)[C@]2(CO)[C@H](O)C[C@]3(C)C(=CC[C@@H]4[C@@]5(C)CC[C@H](O[C@@H]6O[C@H](C(=O)O)[C@@H](O)[C@H](O[C@@H]7OC[C@H](O)[C@H](O)[C@H]7O[C@@H]7OC[C@@H](O)[C@H](O)[C@H]7O)[C@H]6O[C@@H]6O[C@H](CO)[C@H](O)[C@H](O)[C@H]6O)C(C)(C)C5CC[C@]43C)[C@@H]2CC1(C)C (stereo partly drawn) [FLORATHEASAPONIN A]	387.4	158.3	392.9	242	256.8	322.3	411	251.8	135.7	
CCCCCCCCCCC[C@@H](C[C@@H]1OC(=O)[C@H]1CCCCCC)OC(=O)[C@H](CC(C)C)NC=O [ORLISTAT]							158.9	132.2	140.1	Activity (Mus musculus [19]): 266.4 mg/dL; Activity (Mus musculus [20]): 187.9 mg/dL; Activity (Mus musculus [21]): 179.3 mg/dL; Activity (Mus musculus [22]): 176 mg/dL; Activity (Mus musculus [23]): 155.6 mg/dL; Activity (Mus musculus [24]): 189.7 mg/dL
C/C=C\C(=O)O[C@H]1[C@H](OC(C)=O)[C@]2(CO)[C@H](O)C[C@]3(C)C(=CC[C@@H]4[C@@]5(C)CC[C@H](O[C@@H]6O[C@H](C(=O)O)[C@@H](O)[C@H](O[C@@H]7OC[C@H](O)[C@H](O)[C@H]7O[C@@H]7OC[C@@H](O)[C@H](O)[C@H]7O)[C@H]6O[C@@H]6O[C@H](CO)[C@H](O)[C@H](O)[C@H]6O)[C@@](C)(C=O)C5CC[C@]43C)[C@@H]2CC1(C)C (stereo partly drawn) [THEASAPONIN E1]	373.9	342.3	312.2	389.5	267.2	294.9	578.5	430.7	233.9	
C/C=C\C(=O)O[C@H]1[C@H](O)[C@]2(COC(C)=O)[C@H](O)C[C@]3(C)C(=CC[C@@H]4[C@@]5(C)CC[C@H](O[C@@H]6O[C@H](C(=O)O)[C@@H](O)[C@H](O[C@@H]7OC[C@H](O)[C@H](O)[C@H]7O[C@@H]7OC[C@@H](O)[C@H](O)[C@H]7O)[C@H]6O[C@@H]6O[C@H](CO)[C@H](O)[C@H](O)[C@H]6O)[C@@](C)(C=O)C5CC[C@]43C)[C@@H]2CC1(C)C (stereo partly drawn) [THEASAPONIN E2]	552.9	509.4	507.5	507	361.3	396.4				
